Reference: publication PMC3725831 (European journal of inorganic chemistry, 2011)
Where two headings read alike, the source gives them in different places.

Assays:
[1] = system: cancer and normal colon cells; settings: both cell lines (cancer and normal colon cells); cited from earlier work
[2] = system: HT-29 (human colon adenocarcinoma); test: MTS cytotoxicity assay, HT-29 cells; format: cell-based
How it was run: (§1)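 Cells grown in McCoy's 5a with 10% FBS, 1% NEAA and 2% HEPES at 37 °C, 5% CO2, then seeded at 2000–5,000/well 24 h before dosing. Test compound in DMSO (<0.5% final) was given as six-point 4-fold serial dilutions for 24, 48 or 72 h. Read-out was MTS plus phenazine methosulphate for 3 h, OD490 versus DMSO controls. IC50 from curves; mean ± SE, three replications.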

[3] = system: HCT-116 (human colon carcinoma); test: MTS cytotoxicity assay, HCT-116 cells; format: cell-based
How it was run: as §1

[4] = system: Caco-2 (human epithelial colorectal adenocarcinoma); test: MTS cytotoxicity assay, Caco-2 cells; format: cell-based
[5] = system: CCD-18Co (human colon fibroblasts); test: MTS cytotoxicity assay, non-cancerous CCD-18Co cells; format: cell-based
How it was run: as §1, with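 “Colon fibroblasts” for “Cells”, “EMEM” for “McCoy's 5a”, “1% L-glutamine” for “2% HEPES”, “CO2; used at PDL 26–35. Seeded” for “CO2, then seeded”, “MTS/phenazine” for “MTS plus phenazine”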

[6] = system: cisplatin-resistant ovarian and testicular cancer cell lines; settings: ref 9c; cited from earlier work

## N.N.[Cl][Pt][Cl] [Cisplatin]
[1]
  inhibition of cell proliferation: about 70%

## COc1cc([C@@H]2c3cc4c(cc3[C@@H](O[C@@H]3O[C@@H]5CO[C@@H](C)O[C@H]5[C@H](O)[C@H]3O)[C@H]3COC(=O)[C@H]23)OCO4)cc(OC)c1O [Etoposide]
[2]; HT-29, 24 h, read-out: IC50 HT-29 24 hours
  IC50: 19.2 ± 0.8 µM
[2]; HT-29, 48 h, read-out: IC50 HT-29 48 hours
  IC50: 17.3 ± 1.9 µM
[2]; HT-29, 72 h, read-out: IC50 HT-29 72 hours
  IC50: 15.8 ± 2.4 µM
[3]; HCT-116, 24 h, read-out: IC50 HCT-116 24 hours
  IC50: 40.8 ± 0.5 µM
[3]; HCT-116, 48 h, read-out: IC50 HCT-116 48 hours
  IC50: 36.2 ± 2 µM
[3]; HCT-116, 72 h, read-out: IC50 HCT-116 72 hours
  IC50: 38.4 ± 1.2 µM
[4]; Caco-2, 24 h, read-out: IC50 Caco-2 24 hours
  IC50: 47.6 ± 0.8 µM
[4]; Caco-2, 48 h, read-out: IC50 Caco-2 48 hours
  IC50: 46.2 ± 1.9 µM
[4]; Caco-2, 72 h, read-out: IC50 Caco-2 72 hours
  IC50: 40.9 ± 1.5 µM
[5]; 24 h, read-out: IC50 CCD-18Co 24 hours
  IC50: 82.5 ± 3.1 µM
[5]; 48 h, read-out: IC50 CCD-18Co 48 hours
  IC50: 79.2 ± 1.2 µM
[5]; 72 h, read-out: IC50 CCD-18Co 72 hours
  IC50: 73.2 ± 1.9 µM

## Cc1ccnc2c1ccc1c(C)ccnc12.Cc1ccnc2c1ccc1c(C)ccnc12.O=S(=O)([O-])[O-].[O]=[V+2] [metvan, bis(4,7-dimethyl-1,10-phenanthroline)sulfatooxovanadium(IV)]
[6]
  effectiveness against cisplatin-resistant cancer cell lines: highly effective
